TAG inh = inhibitors of triacylglycerol accumulation | 230,000 compounds, 0.66% hits | AID 651582 | inhibition, % at 12.5 µM | H9c2 cells, Nile Red lipid (TAG) fluorescence; cells loaded with 200 µM oleic acid;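 active means pattern-corrected inhibition of lipid staining of at least 50% with the nuclear-stain viability signal not falling by more than 50%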;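 further: 0% = DMSO wells and 100% = triacsin C control wells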
NR1D1 modulator = modulates human Rev-erb alpha binding to DNA | P20393 | Rev-erbα–FITC-DNA binding, fluorescence polarization, 90 min | activity, % at 10 µM | 370,000 compounds, 0.79% hits | AID 1259318;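 active means activity above about 14%, limit read from the data; passing the limit was not always enough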;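 further: 0% = DMSO wells with 35 nM protein and 100% = DMSO wells with 750 nM protein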
Target sequence (P20393 whole entry, looked up): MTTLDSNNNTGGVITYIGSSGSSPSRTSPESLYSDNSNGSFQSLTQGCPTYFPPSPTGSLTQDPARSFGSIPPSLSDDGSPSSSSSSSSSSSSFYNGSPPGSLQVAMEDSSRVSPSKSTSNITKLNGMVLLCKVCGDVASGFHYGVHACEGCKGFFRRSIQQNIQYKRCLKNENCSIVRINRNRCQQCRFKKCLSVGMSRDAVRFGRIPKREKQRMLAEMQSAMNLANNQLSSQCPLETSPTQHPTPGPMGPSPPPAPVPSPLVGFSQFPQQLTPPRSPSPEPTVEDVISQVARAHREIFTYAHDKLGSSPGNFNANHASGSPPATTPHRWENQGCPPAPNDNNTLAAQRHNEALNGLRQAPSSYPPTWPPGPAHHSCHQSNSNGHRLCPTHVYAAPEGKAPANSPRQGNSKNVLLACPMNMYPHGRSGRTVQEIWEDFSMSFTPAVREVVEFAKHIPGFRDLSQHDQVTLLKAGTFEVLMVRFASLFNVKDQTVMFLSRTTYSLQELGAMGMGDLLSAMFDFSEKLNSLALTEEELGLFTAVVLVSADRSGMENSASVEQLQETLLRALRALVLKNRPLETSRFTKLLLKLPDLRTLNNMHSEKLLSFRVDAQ
MIN6 prolif-1 = inducers of beta-cell replication in MIN6 cells | 330,000 compounds, 0.29% hits | proliferation, % at 10 µM | AID 2380 | MIN6 cells proliferation, ATPlite luminescence, 48 h; cells starved in 0.2% serum; 100% = growth in 10% serum;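 active means compounds whose signal lies at least 3.5 SD above the mean of all wells on their plate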;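 further: 0% = DMSO-treated cells in low-serum medium and 100% = 10% serum control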
T cruzi inh = blocks replication of Trypanosoma cruzi; T. cruzi beta-gal in NIH3T3, luminescence, 90 h; inhibition, % (test concentration not listed); 300,000 compounds, 1.4% hits;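 active means mean inhibition across valid replicates above about 55%, limit read from the data; inconclusive means mean below that limit but half or more replicates reach it; inactive means mean below it, under half of replicates reach it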;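 further: signal also drops with host cell toxicity which is not excluded here; 0% = plate median of DMSO wells and 100% = zero luminescence signal; higher percent means less beta-gal luminescence so fewer parasites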
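System: NIH/3T3 fibroblasts plus reporter T. cruzi. Medium: DMEM plus 2% FBS. Probe or stimulus: 5000 reporter trypomastigotes per well. Compound: single 50 nL compound addition per well in DMSO. Incubation: co-culture of at least 90 h after 3 h attachment. Detection: GalScreen β-gal luminescence, detergent lysis, 60 min. Evaluation: parasite load inhibition, %.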
iPSC survival up = increases survival of single human iPS cells. hiPSC single-cell survival, ATPlite luminescence; 100% = ROCK inhibitor wells, 0% = DMSO. survival enhancement, % at 20 µM. 360,000 compounds, 0.044% hits. AID 602274; in the data active means survival enhancement above about 18%;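 further: cells exposed to compounds for 16 hours before the ATP read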
PG9 Ab binder = binds the HIV-1 gp120 antibody PG9; TR-FRET gp120-PG9 antibody binding; inhibition, % at 6.7 µM; 360,000 compounds, 0.43% hits; in the data active means inhibition above about 8.5%
MIN6 prolif-2 = MIN6 beta-cell replication induction, confirmed. shares compounds with MIN6 prolif-1. MIN6 beta-cell proliferation, ATPlite luminescence, 48 h; cells kept in 0.2% serum; scaled between 0.2% and 10% serum. proliferation increase, % at 50 µM. 920 tested, under 10 active;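 active means proliferation increase above 40% at any of the four tested concentrations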
* = called active by the depositor; ? = inconclusive; · = no result shown. This is a sample that favours compounds with a hit; in the whole collection about 2.9% have one here.

SMILES	TAG inh	NR1D1 modulator	MIN6 prolif-1	T cruzi inh	iPSC survival up	PG9 Ab binder	MIN6 prolif-2
CCOc1ccc(CCNC(=O)CCCn2c(=O)c3cccn3c3cccnc32)cc1OCC	·	1	17*	18	0	-3	1
O=C(OCC(=O)N1CCCC1)c1cccs1	·	-2	8.1*	-5	0	0	1
NS(=O)(=O)c1ccc(NC(=S)NCc2ccccc2Cl)cc1	12	2	5.3*	-26	0	-1	-6
Cn1c(=O)c2c(nc(OCc3ccccc3)n2C)n(C)c1=O	-20	1	16*	-1	-2	-3	5
CC1CCN(c2ncnc3nc[nH]c23)CC1	10	-1	6	3	5	-1	·
COCC(C)n1c(SCC(=O)Nc2ccc3c(c2)OCCO3)nc2ccccc2c1=O (stereo unspecified)	10	-2	-4	·	0	-1	·
O=[N+]([O-])c1ccc(SCc2ccco2)cc1N1CCOCC1	7	2	-1	14	-1	0	·
CCc1nc2sc(C#N)c(N)c2c2c1CCCC2	·	9	6.3*	19	4	0	3
COC(=O)c1ccc(OC(=O)c2ccccn2)cc1	-11	1	6.5*	-9	-1	1	0
O=C1OC(Nc2ccc(F)cc2F)c2ccccc21 (stereo unspecified)	3	1	-1	-5	6	-2	·
CNC(=O)CC1C(=O)N(c2ccc(Cl)cc2)C(=S)N1NC(=O)c1cccc(F)c1 (stereo unspecified)	·	0	9.8*	5	0	1	-6
O=C(NCc1cccnc1)c1ccc(-c2ccc(Cl)cc2)o1	·	0	-3	11	-2	-2	·
COc1ccccc1CCN1CCCC(CN(C)Cc2ccc(OCCO)cc2)C1 (stereo unspecified)	2	-2	5.8*	?	-1	-2	-6
Cc1ccc(-c2nc(CS(=O)(=O)CC(=O)NCCCN3CCOCC3)c(C)o2)cc1	·	-1	1	-7	0	-2	·
CCOC(=O)c1ccccc1NC(=O)CN(c1ccccc1C)S(C)(=O)=O	14	8	8.4*	4	1	1	-3
O=C(c1ccc(CNS(=O)(=O)c2ccc(Br)cc2)cc1)N1CCCC1	10	-2	0	-2	0	-2	·
Oc1cc(Nc2ccccc2)cc2cccnc12	5	2	-6	·	2	-2	·
Cc1nc2scc(-c3ccccc3)c2c(=O)n1N	6	-3	-5	-1	0	0	·
CC1(Cc2ccc3c(c2)OCO3)C(=O)Nc2c(Cl)ccc(Cl)c21 (stereo unspecified)	1	5	·	·	-2	1	·
COc1ccc2[nH]c(=O)c(CN(C)C(=O)c3cccs3)cc2c1	-7	6	-1	-31	0	1	·
O=C1c2ccc(-c3ccc(F)cc3OCc3ccccc3)cc2S(=O)(=O)c2cccc(C(=O)N3CCN(c4ncc(Cl)cc4Cl)CC3)c21	19	1	0	·	-1	0	·
CO/N=C(/c1nonc1N)N1CCN(c2ccc([N+](=O)[O-])cc2)CC1	·	-2	11*	3	6	0	2
CSc1nc2ccc(NS(=O)(=O)c3c(Cl)cccc3Cl)cc2s1	·	-4	0	-3	6	-1	·
COc1ccc(N(CC(=O)NCCc2ccccc2)C(=O)c2csnn2)cc1OC	·	-3	6.2*	-16	0	-1	0
O=C(NNC(=O)C1CCCO1)c1ccc(Cl)cc1 (stereo unspecified)	13	·	8.5*	-6	-1	0	-2
SMILES	TAG inh	NR1D1 modulator	MIN6 prolif-1	T cruzi inh	iPSC survival up	PG9 Ab binder	MIN6 prolif-2
O=C(Cc1c[nH]c2ccccc12)NCc1ccc2c(c1)OCO2	-17	0	-5	-13	6	-2	·
CCC(NC(C)C)C(O)c1ccc(O)c2[nH]c(=O)ccc12 (stereo unspecified)	-7	·	19*	12	-1	·	0
O=C(Cc1cccs1)N(c1ccccc1)C1C=CS(=O)(=O)C1 (stereo unspecified)	·	10	-4	-13	-1	0	·
CC(=O)N(C1CC(C)C(C#N)(C#N)C1(C#N)C#N)N(C)C (stereo unspecified)	27	1	-7	-60	2	-2	·
COc1ccc(CNC(=O)Nc2nc(C(N)Cc3ccc(F)cc3)cs2)cc1 (stereo unspecified)	20	-10	·	·	-5	0	·
Cc1ccccc1C(=O)OCC(=O)NCC1COc2ccccc2O1 (stereo unspecified)	-10	-5	12*	·	0	-1	-5
CCN1CCN(c2sc(S(C)(=O)=O)nc2S(=O)(=O)c2ccc(C)cc2)CC1	·	-1	16*	-3	1	-1	-3
CC1(C)CN(c2ccc(C(=O)c3ccccc3)cc2)C1=O	-11	11	7.8*	-1	-1	-2	-1
CCc1ccccc1NC(=O)COC(=O)c1cccs1	·	-6	8.1*	-5	0	1	2
C=CCOn1c(=O)c(-c2ccc(Br)cc2)[n+]([O-])c2ccccc21	·	-2	8.9*	-3	0	-1	-2
CC(=O)N1CCN(c2nnc(-c3ccc(C)cc3)c3ccccc23)CC1	·	2	-5	-7	0	0	·
Cc1nnsc1C(=O)NC(=O)Nc1ccc(F)c(Cl)c1	2	-3	5.9*	-18	0	0	-6
CCOc1cccc(/C=C/c2ccc3cccc(O)c3n2)c1O	·	0	-5	38	-1	0	·
COc1ccc(F)cc1S(=O)(=O)Nc1cc2c3c(c1)CCC(=O)N3CCC2	-32	-7	5	-10	0	-1	·
Cc1ccc(S(=O)(=O)NCC(=O)NC2CC2)cc1	-3	0	11*	-4	0	0	0
COc1ccccc1-c1cnc(C(O)c2ccc(C(C)(C)C)cc2)[nH]1 (stereo unspecified)	12	5	·	·	-2	-2	·
COc1cc(NC(=O)c2ccc(N)nc2)cc(C(=O)Nc2cccc(C(F)(F)F)c2)c1	34	4	-1	0	-4	-1	·
CN(C)S(=O)(=O)c1cc([N+](=O)[O-])ccc1N1CCCCCC1	-16	-1	12*	9	-2	-3	-4
C=C(CCO)C1=CCN(S(=O)C(C)(C)C)[C@H]1CCO (stereo partly specified)	-12	1	·	·	4	0	·
O=C1N/C(=C\c2ccc(O)cc2)C(=O)c2ccccc21	·	·	-6	-7	0	·	·
O=C(NNC1=NCCC1)c1cccc(Br)c1	7	·	9.7*	2	-2	1	4
Cc1ccc(NC(=O)CN(c2ccccc2F)S(C)(=O)=O)cc1	8	0	5.1*	-8	-2	1	0
Cc1cc(C)c(C#N)c(SCc2ccc(C#N)cc2)n1	-12	8	12*	-8	2	-2	-2

Bioassay records: PubChem BioAssay, several laboratories
